This is a sample that favours compounds with a hit; in the whole collection about 2.4% have one here.
Runt-SMMHC FRET = inhibitors of RUNX1 Runt–CBFb-SMMHC binding, primary screen, biochemical, FRET, Cerulean-Runt, Venus-CBFb-SMMHC, uHTS; Cerulean-Runt/Venus-CBFb-SMMHC FRET ratio 530/480, 1 h; AID 1434, 2008; Runt-related transcription factor 1 (Homo sapiens) + Core-binding factor subunit beta …; 0.74% of 220,000 active; inhibition, % at 20 µM;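 active = mean inhibition across duplicate retests at 20 µM reaching about 50%, limit read from the data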;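 also: 0% = DMSO wells and 100% = wells with excess untagged CBFb-SMMHC; inhibitors lower the FRET ratio by blocking Runt binding to CBFb-SMMHC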
Runt-CBFb FRET = inhibitors of RUNX1 Runt–CBFb binding, primary screen, biochemical, FRET, Cerulean-Runt, Venus-CBFb, uHTS; Cerulean-Runt/Venus-CBFb FRET ratio 530/480, 1 h; inhibition, % at 20 µM; 0.46% of 220,000 active;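 active = inhibition over about 50% at 20 µM in the single-dose screen, limit read from the data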;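 also: 0% = DMSO wells and 100% = excess unlabeled CBFb competitor control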
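test system = Cerulean-tagged RUNX1 Runt domain (FRET donor) fusion protein | reagent = Venus-CBFb binding partner, 100 nM | incubation = protein complex preformed 1 h, compound exposure 1 h, room temperature, dark | detection = FRET fluorescence | read-out basis = loss of energy transfer signal | controls = 5 µM unlabeled CBFb as full-inhibition high control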
LANA-H2A inh = blockers of LANA interaction with H2A/H2B – biochemical, FP readout, HTS, primary screen; Protein LANA1 (Human herpesvirus 8 type P (isolate GK18)), Q9QR71; cell-free LANA-H2A/H2B peptide, fluorescence polarization; inhibition, % (no concentration beside the values); 0.6% of 320,000 active; AID 2629, 2010; in the data active = inhibition mostly above about 10%, no sharp cut-off; inactive = mostly below about 6.7%
Target sequence (Q9QR71 whole entry, looked up): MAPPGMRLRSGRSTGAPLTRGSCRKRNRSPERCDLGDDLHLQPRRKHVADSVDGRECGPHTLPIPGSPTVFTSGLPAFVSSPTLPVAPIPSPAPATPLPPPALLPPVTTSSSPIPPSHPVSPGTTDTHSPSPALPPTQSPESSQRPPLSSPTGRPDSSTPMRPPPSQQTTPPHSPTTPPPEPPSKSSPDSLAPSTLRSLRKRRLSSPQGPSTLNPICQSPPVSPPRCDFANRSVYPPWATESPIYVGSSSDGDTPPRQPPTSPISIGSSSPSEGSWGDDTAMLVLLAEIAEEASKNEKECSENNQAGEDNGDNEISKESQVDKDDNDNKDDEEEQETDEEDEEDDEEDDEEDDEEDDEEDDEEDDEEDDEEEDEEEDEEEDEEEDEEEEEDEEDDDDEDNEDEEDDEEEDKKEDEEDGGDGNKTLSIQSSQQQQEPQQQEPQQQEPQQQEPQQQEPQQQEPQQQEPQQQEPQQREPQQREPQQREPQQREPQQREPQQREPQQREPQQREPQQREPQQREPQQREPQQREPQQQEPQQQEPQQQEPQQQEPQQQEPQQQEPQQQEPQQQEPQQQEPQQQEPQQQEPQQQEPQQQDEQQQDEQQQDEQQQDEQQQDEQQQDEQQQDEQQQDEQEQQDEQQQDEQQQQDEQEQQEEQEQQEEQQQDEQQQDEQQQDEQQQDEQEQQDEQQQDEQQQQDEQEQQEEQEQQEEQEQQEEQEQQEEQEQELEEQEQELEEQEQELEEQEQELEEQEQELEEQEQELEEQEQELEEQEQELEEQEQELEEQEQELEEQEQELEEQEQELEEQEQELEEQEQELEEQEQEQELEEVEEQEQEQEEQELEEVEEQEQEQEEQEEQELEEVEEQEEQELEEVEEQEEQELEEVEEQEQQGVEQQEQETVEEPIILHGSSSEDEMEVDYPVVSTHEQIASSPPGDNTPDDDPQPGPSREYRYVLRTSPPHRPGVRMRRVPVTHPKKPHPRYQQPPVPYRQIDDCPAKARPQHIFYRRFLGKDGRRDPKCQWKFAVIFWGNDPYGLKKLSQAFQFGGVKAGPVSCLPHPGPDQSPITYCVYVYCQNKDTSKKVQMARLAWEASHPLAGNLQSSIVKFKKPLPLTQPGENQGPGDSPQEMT
RanGTP-Imp inh = inhibitors of RanGTP-importin-beta interaction, primary screen, biochemical, FRET, CFP-Ran, YFP-importin-beta, homogeneous. cell-free CFP-Ran/YFP-importin-beta FRET ratio. Ran GTPase (GTP-bound) - importin-beta complex. 1.1% of 300,000 active. inhibition, % (no concentration beside the values);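 active = more than half of the replicate wells show a fall in the fluorescence ratio signal beyond about 16%, limit read from the data, passing the limit was not always enough; inconclusive = exactly half of the replicate wells pass the set limit; inactive = fewer than half of replicates pass the limit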;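 also: 0% = DMSO wells and 100% = Ran loaded with GDP instead of GTP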
EBV gp42 block = Epstein-Barr virus gp42 inhibitors, primary screen, biochemical, uHTS, fluorescence polarization | Glycoprotein 42 (Epstein-Barr virus (strain AG876)), Q1HVG2 | Fluorescence polarization binding assay, mP read-out | inhibition, % (tested at 21.74 µM) | 0.42% of 220,000 active | AID 1085, 2008; in the data active = inhibition above about 50%
MEX-5 binding = MEX-5 zinc finger RNA-binding disruptors – biochemical, C. elegans, fluorescence polarization, MLPCN library, primary screen | MEX-5/FITC-TCR2 RNA binding; hits give low values | 0.38% of 300,000 active | Zinc finger protein mex-5 (Caenorhabditis elegans), Q9XUB2 | activity score (negative = inhibition of binding), % at 10 µM;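 active = inhibition past about -25% in most replicates, and total fluorescence under double the plate's negative control median, limit read from the data; inconclusive = replicates evenly split on the limit, or fluorescence at least double controls; inactive = too little inhibition in most replicates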;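 also: 0% = DMSO and -100% = 5 µM competing unlabeled TCR2 RNA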
* hit, by the source's call.

CC(C)CCn1c(N)c(C(=O)NCc2cccs2)c2nc3ccccc3nc21 was read as Runt-SMMHC FRET 20, Runt-CBFb FRET 2, LANA-H2A inh -1, RanGTP-Imp inh 50*, EBV gp42 block -6 and MEX-5 binding 0.
`Cc1cc(OCC(=O)N2C[C@H]3C[C@@H](C2)c2cccc(=O)n2C3)c2c(C)cc(=O)oc2c1` gave LANA-H2A inh -3, RanGTP-Imp inh 2 and MEX-5 binding 0.
For Nc1ccccc1-[n+]1c(-c2ccccc2)cc(-c2ccccc2)cc1-c1ccccc1 the results were Runt-SMMHC FRET -4, Runt-CBFb FRET 1, LANA-H2A inh 4, RanGTP-Imp inh 41*, EBV gp42 block -12 and MEX-5 binding -2.
`CCCNC(=O)c1c(N)n(Cc2ccc3c(c2)OCO3)c2nc3ccccc3nc12` gave Runt-SMMHC FRET 20, Runt-CBFb FRET 5, LANA-H2A inh 2, EBV gp42 block -13 and MEX-5 binding -7.
Screening O=C1NC(=O)N(c2ccccc2)C(=O)/C1=C/C=C/c1ccco1 returned Runt-SMMHC FRET -30, Runt-CBFb FRET 3, LANA-H2A inh 4, RanGTP-Imp inh 0, EBV gp42 block -178 and MEX-5 binding 0.
Screening Nc1c(C(=O)OCC2CCCO2)c2nc3ccccc3nc2n1Cc1cccs1 (stereo unspecified) returned Runt-SMMHC FRET 85*, Runt-CBFb FRET 28, LANA-H2A inh -3, RanGTP-Imp inh inconclusive, EBV gp42 block -3 and MEX-5 binding -3.
For O=c1cccc2n1CC1CNC[C@H]2C1 the results were LANA-H2A inh 0.
For O=C(N/N=C/c1c(O)n(C2CC2)c(=S)[nH]c1=O)c1ccccc1O the results were Runt-SMMHC FRET 73*, Runt-CBFb FRET 42, LANA-H2A inh 3, RanGTP-Imp inh 0, EBV gp42 block 0 and MEX-5 binding -60*.
For Cc1cc(C(=O)OCC(=O)Nc2ccc(F)cc2)c(C)n1C1CC1 the results were LANA-H2A inh 3.
CN1C(=O)/C(=C/C=C/c2ccco2)C(=O)NC1=S was read as Runt-SMMHC FRET 8, Runt-CBFb FRET 18, LANA-H2A inh -4, RanGTP-Imp inh -5, EBV gp42 block -17 and MEX-5 binding -80*.
`Cc1ccccc1-n1c(O)c(/C=N/NC(=O)c2ccccc2O)c(=O)[nH]c1=S` gave Runt-SMMHC FRET 59*, Runt-CBFb FRET 29, LANA-H2A inh -3, RanGTP-Imp inh 5, EBV gp42 block -15 and MEX-5 binding -29*.
`O=C(C1CCCN(S(=O)(=O)c2cccc3nsnc23)C1)N1CCC2(CC1)OCCO2` (stereo unspecified) gave Runt-SMMHC FRET -2, Runt-CBFb FRET 1, LANA-H2A inh 45* and EBV gp42 block 12.
`Oc1ccccc1-[n+]1c(-c2ccccc2)cc(-c2ccccc2)cc1-c1ccccc1` gave LANA-H2A inh -1, RanGTP-Imp inh 8 and MEX-5 binding 4.
Screening CC12CN3CC(C)(CN(C1)C3c1cccs1)C2=O (stereo unspecified) returned Runt-SMMHC FRET 3, Runt-CBFb FRET -1, LANA-H2A inh -1, RanGTP-Imp inh -1, EBV gp42 block -1 and MEX-5 binding 2.
C=C1C2C[C@@]3([C@@H]1O)[C@@H](C[C@@H]2O)[C@@]12C4[C@@H]3C[C@@H]1[C@@](C)(CC[C@@H]2O)CN4CC was read as LANA-H2A inh -5.
`O=c1[nH]c(=S)n(-c2ccccc2)c(O)c1/C=N/N1CCOCC1` gave Runt-SMMHC FRET 0, Runt-CBFb FRET 0, LANA-H2A inh 3, EBV gp42 block -27 and MEX-5 binding -1.
`O=C1NC(=S)NC(=O)C1C1CCCCC1` gave Runt-SMMHC FRET 1, Runt-CBFb FRET 8, LANA-H2A inh 15*, RanGTP-Imp inh 5, EBV gp42 block -12 and MEX-5 binding 2.
For CN1CCCC(C(=O)c2ccc(Cl)cc2)C1 (stereo unspecified) the results were Runt-SMMHC FRET -1, Runt-CBFb FRET 1, LANA-H2A inh -1, RanGTP-Imp inh 3, EBV gp42 block -12 and MEX-5 binding 1.
For O=C(N/N=C/c1c(O)n(-c2ccccc2)c(=S)[nH]c1=O)c1ccccc1 the results were Runt-SMMHC FRET 23, Runt-CBFb FRET 14, LANA-H2A inh 6, RanGTP-Imp inh 3, EBV gp42 block -6 and MEX-5 binding -8.
COc1cc(C(=S)N2CCOCC2)cc(OC)c1OC(=O)Cc1ccccc1 was read as Runt-SMMHC FRET 1, Runt-CBFb FRET 1, LANA-H2A inh 2, RanGTP-Imp inh -1, EBV gp42 block 0 and MEX-5 binding -3.
`CN1/C(=C\C=C\C2=[N+](C)c3ccc4ccccc4c3C2(C)C)C(C)(C)c2ccccc21` gave Runt-SMMHC FRET 33, Runt-CBFb FRET 6, LANA-H2A inh -38 and EBV gp42 block 97*.
`COc1ccc(/C=C2/C(=O)NC(=O)N(Cc3ccco3)C2=O)cc1` gave Runt-SMMHC FRET 26, Runt-CBFb FRET 38, LANA-H2A inh 6, RanGTP-Imp inh 1, EBV gp42 block 36 and MEX-5 binding -81*.
Screening O=C1NC(=S)N(c2ccc(F)cc2)C(=O)/C1=C/c1ccco1 returned LANA-H2A inh -1, RanGTP-Imp inh -3 and MEX-5 binding -94*.
For COc1ccc(OC)c(N2C(=O)NC(=O)/C(=C/c3ccc([N+](=O)[O-])s3)C2=O)c1 the results were Runt-SMMHC FRET 11, Runt-CBFb FRET 19, LANA-H2A inh 6, RanGTP-Imp inh 1, EBV gp42 block 1 and MEX-5 binding -42*.
`CC(C)OCCCNC(=O)c1c(N)n(Cc2cccs2)c2nc3ccccc3nc12` gave Runt-SMMHC FRET 81*, Runt-CBFb FRET 16, LANA-H2A inh 5, RanGTP-Imp inh 80*, EBV gp42 block -5 and MEX-5 binding -1.
Screening CCCCC1C(=O)NC(=S)NC1=O returned Runt-SMMHC FRET 12, Runt-CBFb FRET 24, LANA-H2A inh -2, RanGTP-Imp inh 6, EBV gp42 block -34 and MEX-5 binding 3.
Cc1cc(C(=O)OCC(=O)Nc2cccc(F)c2)c(C)n1C1CC1 was read as LANA-H2A inh active.

Source: PubChem BioAssay
